Only some compounds are listed: those with a hit (about 4% of all), similar ones and a draw of the others.
WT yeast gro inh – growth inhibition of WT strain, primary screen, mitochondrial fusion inhibitor project, WT and mutant strains, chemical genetic. mitochondrial fusion phenotypic screen. inhibition, % at 10 µM. 2.1% of 190,000 active. AID 1362, 2008; in the data active means inhibition above about 58%; tested in S. cerevisiae
b-catenin transl – modulators of beta-catenin nuclear translocation, primary screen, imaging, HeLa cells, immunofluorescence, high-content; 0.3% of 190,000 active; nuclear translocation activity, % at 5 µM;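 active means nuclear translocation activity above 50% at 5 µM, with a well cell count of 50 or more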;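 further: per-cell ratio of nuclear to cytoplasmic median beta-catenin stain intensity; plate controls were DMSO negative control for no effect and GSK-3 inhibitor IX positive control for full effect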
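Test system: human HeLa cell line; Doses: 5 µM primary, 0.02–20 µM confirmation; Incubation: 24 h compound exposure, 37°C; Detection: beta-catenin immunofluorescence imaging with DAPI; Read-out: beta-catenin nuclear/cytoplasmic ratio, % activation.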
Pf gamet viab – late stage P. falciparum gametocyte viability inhibitors, primary screen, ATP luminescence, HTS; P. falciparum stage V gametocytes, 24 h; inhibition, % at 10.9 µM; 0.065% of 150,000 active;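 active means inhibition above the mean plus 3 SD of compounds within the control limits, set per campaign, cut at about 38% in these data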;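 further: 0% = DMSO wells and 100% = medium only without gametocytes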
Cl transport mod – KCC2 cotransporter modulators, thallium flux, primary screen, cell-based, HEK293 KCC2, FluoZin-2 fluorescence, MLSMR; Solute carrier family 12 member 5 (Homo sapiens), Q9H2X9; B-score of Tl+ flux slope (higher = more flux/activation; lower = inhibition) at 10 µM; 2.2% of 190,000 active; KCC2 cells, thallium flux FluoZin-2 fluorescence; AID 1456, 2008;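 active means thallium flux slope and its plate-corrected score both differing from the plate sample mean at a set confidence after two filtering rounds, in either direction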;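 further: slope of fluorescence scaled to starting intensity during 10 to 20 s after thallium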
MT stabilize HCS – microtubule stabilizers in HeLa cells, primary screen, imaging, high-content imaging; HeLa tubulin immunostaining HCS, 24 h; share of cells brighter than vehicle mean+2SD; % tubulin-high responders, % at 10 µM; 0.83% of 200,000 active; AID 2205, 2009;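 active means plate Z-score above 3 for both tubulin-high and condensed-nucleus cell shares, with cell loss under 80%, at 10 µM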;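 further: anti alpha tubulin signal scored within the nucleus-defined area of each cell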
* hit, by the source's call; / = not tested or not shown.

SMILES	WT yeast gro inh	b-catenin transl	Pf gamet viab	Cl transport mod	MT stabilize HCS
O=C(Nc1nnc(-c2ccccc2Cl)o1)c1ccc(S(=O)(=O)N2CCCCCC2)cc1	4	-7	/	8.5*	4
Cc1ccc(C(=O)NCc2ccco2)cc1Br	13	/	2	-0.65	2
COCCN1C(=O)N(c2cccc(C)c2)C(=O)C1CC(=O)Nc1cc(OC)cc(OC)c1 (stereo unspecified)	/	/	27	/	/
CC1=NN(c2ccc(Cl)cc2)C(=O)/C1=C\c1cccn1-c1ccc(S(N)(=O)=O)cc1	81*	1	-5	0.57	3
COc1ccc(N2CC(NC(=O)NCCC(C)C)CC2=O)cc1 (stereo unspecified)	-7	-4	/	-0.036	5
O=C(NC(=S)N(Cc1ccccc1)Cc1ccccc1)c1ccccc1F	4	0	2	65*	2
CCS(=O)(=O)Nc1ccccc1C(N)=O	2	6	/	0.39	5
CC(C)(C)c1ccc(NC(=O)c2ccccc2)c([N+](=O)[O-])c1	66*	-2	/	-0.22	2
CCOc1c(OC(C)=O)ccc(/C=C/c2ccc3cccc(OC(C)=O)c3n2)c1[N+](=O)[O-]	65*	0	/	-0.32	1
Cc1ccc(C2CC(c3ccc(Cl)cc3)=NNC2=O)cc1 (stereo unspecified)	13	3	-16	/	1
Cn1ncc(N=Cc2ccccc2)c1C(=O)Nc1cccc(Cl)c1	10	49	/	-0.097	34*
CCn1c(=O)cc(C(F)(F)F)[nH]c1=S	-10	0	/	0.55	2
O=C(N1CCCCC1)C1(S(=O)(=O)c2ccccc2)CC=CC1	/	/	0	/	/
Cc1cc(Nc2ccccc2)n(-c2ccccc2)n1	24	/	-6	-0.18	4
Cc1sc(NC(=O)c2ccco2)c(C(c2ccc(F)cc2)N2CCN(C)CC2)c1C (stereo unspecified)	95*	-1	/	0.27	3
COc1ccc(N(CC(=O)N2CCOCC2)S(C)(=O)=O)cc1	/	/	-33	/	/
COc1ccc(NC(=O)CN(c2ccc([N+](=O)[O-])cc2)S(=O)(=O)c2ccccc2)c(OC)c1	4	4	-24	-1.9	2
O=C(C1=C[C@@H](c2csc3ccccc23)C[C@@H](OCCCCO)O1)N1CCN(Cc2ccc3c(c2)OCO3)CC1	19	0	-8	-0.08	5
CCNC(=O)C1CC(=O)N(CCCc2ccccc2)C(=Nc2ccccc2)S1 (stereo unspecified)	/	1	13	0.15	/
Cc1ccc2nc(N(CCCN(C)C)C(=O)COc3ccc(Cl)cc3)sc2c1	91*	0	27	0.29	1
Oc1c(N=Nc2ccccn2)ccc2ccccc12	32	7	-10	53*	3
CC(C)NS(=O)(=O)c1ccc(NC(=O)C2CC3C=CC2C3)cc1 (stereo unspecified)	75*	/	0	/	2
CC(=O)c1ccc(Nc2cc(C)nc3c(C)cc(C)cc23)cc1	25	124*	6	-0.82	20*
O=C(CSCc1ccc(Br)cc1)Nc1ccc(S(=O)(=O)N2CCOCC2)cc1	6	-2	11	/	4
Cc1ccc(CON=C2CCN(c3ncc(C(F)(F)F)cc3Cl)CC2)cc1	41	0	-24	0.12	2
SMILES	WT yeast gro inh	b-catenin transl	Pf gamet viab	Cl transport mod	MT stabilize HCS
COc1ccc(N2CCN(c3oc(Cc4ccccc4)nc3C#N)CC2)cc1	-1	2	-24	0.021	29*
O=C1C=C(Nc2ccccc2)c2ccccc2C1=O	74*	3	/	0.16	7
COc1cccc(-c2nnc(NC(=O)c3ccc(Cl)s3)o2)c1	62	0	/	151*	8
Fc1ccc(CCNC(=S)Nc2ccc(F)c(Cl)c2)cc1	77*	0	26	-2.8	2
Cc1ccccc1C(=O)Oc1ccc(Sc2ccc(O)cc2)cc1	87*	-2	13	0.13	1
CCCOc1ccc(Oc2cc(C)nc(SC)n2)nn1	0	-1	8	1.2	4

Screening results (PubChem)
